We go through two molecules from ChEMBL document CHEMBL3045249, “Synthesis of glucose-fipronil conjugate and its phloem mobility” (J Agric Food Chem, 2011).

The test system of one data set is Plutella xylostella. Description: Insecticidal activity against Plutella xylostella (diamondback moth) third-instar larvae measured 24 hr post dose by leaf disk dipping assay. The data set is classed as functional. Particulars: foliar; call rule not given here. An outline of the steps: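 Third-instar larvae, leaf disk dip. Compounds were dissolved in acetone and suspended in water with 0.1% Tween 80. 5.5 cm leaf disks were dipped 30 s and air-dried 2 h, then 10 larvae were placed per dish. Control was 10% acetone/0.1% Tween 80. Incubation at 26 ± 2 °C, 70% RH, 16:8 h light/dark; five replicates. Mortality was scored at 24 h and LC50 derived with 95% confidence limits.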

For data set [1], the system named is Phloem. Description: Phloem mobility in Ricinus communis (castor bean) seedlings phloem sap assessed as drug level at 200 uM by HPLC-MS method. The data set is classed as ADME. An outline of the steps:
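Six-day castor bean seedlings, endosperm removed. After 1 h the hypocotyl was severed and phloem sap collected from the upper hypocotyl. Sap was analysed by C18 HPLC (acetonitrile/water 50:50, 1.0 mL/min, 210 nm, 25 °C) with external calibration; identity was confirmed by positive-ion APCI-MS.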

For data set [2], the system named is Phloem. Description: Phloem mobility in Ricinus communis (castor bean) seedlings phloem sap assessed as drug level at 200 uM measured 8 hr post dose by DiBAC4 indicator based flow cytometry. Type of data set: ADME. In a few lines: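 Protoplasts from cotyledons were isolated by 4 h digestion at 28 °C in cellulase/pectinase with 0.6 M mannitol and MES pH 5.8. They were suspended in buffer with 200 μM compound, or none for control, and shaken at 28 °C for 8 h. Every 2 h, samples were stained with 2 μM DiBAC4(3) for 30 min. Fluorescence of 20000 viable cells was read by flow cytometry (ex 488/em 530 nm) and expressed relative to fresh cells; n = 3, Duncan's test.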
Background: A flow cytometer gives signals particle by particle.

Data set [3] has as its system Root. The data set is described as follows: Drug metabolism in adult Ricinus communis (castor bean) roots assessed as compound conversion to fipronil at 2 mM measured 48 to 72 hr post treatment. The data set is classed as ADME. Particulars: 2000 µM. In a few lines: (§1)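 Adult castor bean plants. On each of two fully expanded leaves, 100 mm2 of the adaxial surface was abraded with a Celite slurry, rinsed and blotted dry. 200 μL of aqueous GTF in 0.1% Tween 80/10% acetone was applied per leaf; vehicle alone served as control. After 48 and 72 h, plants were cut into apical leaves, upper stem, lower stem and roots (three replicates). 2 g tissue was acetone-extracted with 15 min sonication. Fipronil was quantified by C18 HPLC (acetonitrile/water 50:50, 1.0 mL/min, 210 nm) against external calibration.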

Data set [4] has as its system Lower stem. Description: Drug metabolism in adult Ricinus communis (castor bean) lower stem assessed as compound conversion to fipronil at 2 mM measured 48 to 72 hr post treatment. The data set is classed as ADME. Particulars: 2000 µM. An outline of the steps:
as §1

Data set [5] deals with Upper stem. Description: Drug metabolism in adult Ricinus communis (castor bean) upper stem assessed as compound conversion to fipronil at 2 mM measured 48 to 72 hr post treatment. Type of data set: ADME. Particulars: 2000 µM. An outline of the steps: as §1
The subject of data set [6] is Apical leaf. Description: Drug metabolism in adult Ricinus communis (castor bean) apical leaves assessed as compound conversion to fipronil at 2 mM measured 48 to 72 hr post treatment. Type of data set: ADME. Particulars: 2000 µM. An outline of the steps:
as §1

In data set [7] the test system is Root. Description: Drug metabolism in adult Ricinus communis (castor bean) roots assessed as compound conversion to fipronil at 2 mM measured 48 to 72 hr post treatment by HPLC-MS method. The data set is classed as ADME. Particulars: 2000 µM. An outline of the steps:
as §1

Data set [8] relates to Lower stem. Description: Drug metabolism in adult Ricinus communis (castor bean) lower stem assessed as compound conversion to fipronil at 2 mM measured 48 to 72 hr post treatment by HPLC-MS method. Type of data set: ADME. Particulars: 2000 µM. In a few lines: as §1
Data set [9] deals with Upper stem. Description: Drug metabolism in adult Ricinus communis (castor bean) upper stem assessed as compound conversion to fipronil at 2 mM measured 48 to 72 hr post treatment by HPLC-MS method. Particulars: 2000 µM. Type of data set: ADME. In a few lines:
as §1

The test system of data set [10] is Apical leaf. The data set is described as follows: Drug metabolism in adult Ricinus communis (castor bean) apical leaves assessed as compound conversion to fipronil at 2 mM measured 48 to 72 hr post treatment by HPLC-MS method. Type of data set: ADME. Particulars: 2000 µM. An outline of the steps: as §1
Data set [11] relates to Phloem. The data set is described as follows: Phloem mobility in Ricinus communis (castor bean) seedlings phloem sap assessed as drug level at 200 uM measured 7 hr post dose by DiBAC4 indicator based flow cytometry relative to untreated control. Type of data set: ADME.
Data set [12] concerns Phloem. Description: Phloem mobility in Ricinus communis (castor bean) seedlings phloem sap assessed as drug level at 200 uM measured 3.5 hr post dose by DiBAC4 indicator based flow cytometry relative to untreated control. The data set is classed as ADME.

In brackets after ≈: the same amount, converted by molar mass.

As usually defined, the LC50 is the concentration lethal to half of the exposed cells or organisms. Higher therefore signals lower toxicity. Take `N#Cc1nn(-c2c(Cl)cc(C(F)(F)F)cc2Cl)c(N)c1[S+]([O-])C(F)(F)F` (stereo not given) [FIPRONIL]: in the data set on Plutella xylostella, the LC50 is 21.4 µg/mL (≈ 48.9 µM). The Drug mobility entry in the data set on Phloem [1] and with Phloem [2] was “Not Active” throughout.
As to `N#Cc1nn(-c2c(Cl)cc(C(F)(F)F)cc2Cl)c(NCc2cn([C@@H]3O[C@H](CO)[C@@H](O)[C@H](O)[C@H]3O)nn2)c1[S+]([O-])C(F)(F)F` (stereo not given in full), the Drug metabolism result with Root [3], in the data set with Lower stem [4], in the data set with Upper stem [5], in the data set on Apical leaf [6], in the data set with Root [7] and in the data set with Lower stem [8] was “Active” each time. Further, the Drug metabolism entry in the data set with Upper stem [9] and with Apical leaf [10] was “Active” each time. The “fold change (FC)” value with Phloem [11] stood at 0.45; in the data set on Phloem [12] it was 0.25. In addition, the Drug mobility entry in the data set with Phloem [1] and with Phloem [2] was “Active” each time.
